According to the EternaBench riboswitch data:

System: MS2 coat protein
Assay: apparent Kd, MS2 coat protein; higher = weaker binding; RNA-MaP array; FMN 200 µM where present
Method in brief: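 Green signal was scaled to red-channel RNA signal and control-cluster median Fmax, and the apparent Kd was taken as the median of filtered per-cluster binding-curve fits. The binding series used SNAP-549-labelled MS2 coat protein from 0.7 or 1.5 nM, doubling to 3 µM, on designs transcribed by stalled E. coli RNA polymerase on Illumina sequencing-chip clusters. Each series ran without and then with constant ligand in 100 mM Tris-HCl pH 7.5, 80 mM KCl, 4 mM MgCl2, BSA, DTT, yeast tRNA and Tween-20.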

[1] = designed as: OFF switch for flavin mononucleotide, no ligand
[2] = ligand present: flavin mononucleotide, designed as: OFF switch for flavin mononucleotide
[3] = designed as: ON switch for flavin mononucleotide, no ligand
[4] = ligand present: flavin mononucleotide, designed as: ON switch for flavin mononucleotide

Row | Sequence | apparent Kd [1] | apparent Kd [2] | apparent Kd [3] | apparent Kd [4]
1 | UAUAUGUCAGGAUAUCGAUUGGAAUGGAAUUUAGUUCUGGUUGAGAAGGGACAUGAGGAUCACCCAUGUUUUUC | 35.5 nM | 213 nM | – | –
2 | AAAUUUAACGAAGGAUAUGCUAACAUGAGGAUCACCCAUGUGUGCUUUGUGUUGCUGAAAUUGGAGCAGAAGGUCGUAUACAUA | 95.4 nM | 145 nM | – | –
3 | CAUGUUUGGCUGGUCGAGAAACACAUGAGGAUCACCCAUGUCAGAAGGCGACGUCAGCAAACCGUCGAGGAUAUGACAUCAAAA | 5.65 nM | 30.2 nM | – | –
4 | GCCAGGAUGUAAGGAUAUGCUGAGGAAUACUCAGCAGAAGGUACAUGAGGAUCACCCAUGUAAUCCUAAUAAUAAUAACCUGGC | 11.1 nM | 16.6 nM | – | –
5 | UUGGAGUACGUAGGAUAUGUAGGAUAUUCCUACAUGAGGAUCACCCAUGUUGACAUGGAGGAAGGACAGAAGGACGUGCUCCAU | – | – | 435 nM | 241 nM
6 | GGACGUCAGAUUAACAUGAGGAUCACCCAUGUCUUUUGACAUGAGGAUAUCCAUCCUAAUUGGAUGGAGAAGGCAUGGACGUCC | – | – | 975 nM | 189 nM
7 | UAAAAGCGGAAGGAUAUGUGUCUAAAGUCUGUAGCAGAAGGUCCGACAUGAGGAUCACCCAUGUGACCUGGUGC | 11.1 nM | 13.9 nM | – | –
8 | UUUUCCAGAGGAUAUGCGAAUAAAUAAAACUUUUUUUUUUAACAUGAGGAUCACCCAUGUAGAAGGCUGAUUUU | 47.9 nM | 48.5 nM | – | –
9 | UGGACCGAGCUAUCGGUUGACUCGAAGGAUAUGACAUGAGGAUCACCCAUGUGGGAUCUAAAUUGUCAGAAGGUUGGUUCUGGG | 367 nM | 140 nM | – | –
10 | AUCAGCUCGUCAGGAUAUACGUCACUGCUUCGGCAGUGUGGUAAGAUAACAUGAGGAUCACCCAUGUAGAAGGGACGAGCUGAU | 6.3 nM | 12.1 nM | – | –
11 | UUAUUUAUGCAAGGAUAUCAUUAAUUUUUACGUCCUACAUGAGGAUCACCCAUGUUUAGUUUAUUUGAGAAGGUGCAUUGUCUG | – | – | 38.4 nM | 27.6 nM
12 | GUGUAGGGAGGAUAUACAUGAGGAUCACCCAUGUGAAUAAGAUAGAAUAAGAUAAAGUGUAGAAGGUCUAGUGU | 66 nM | 51.9 nM | – | –
13 | UAGAUGGGAGGAUAUACGUAGUUGCAGGUUCGUGUGGUGCUACAUGAGGAUCACCCAUGUAGAAGGCCCGUCUU | 14.7 nM | 40.6 nM | – | –
14 | AACCUAUUACAGAAGGCCAGCUACAUGAGGAUCACCCAUGUCGAGUCAUGGAGGAUAUGUAGUAAUUCACUCGCAGAUGAGUAC | – | – | 29.8 nM | 5.33 nM
15 | AUGAGAAAAGCAGGAUAUCUAUUGGCUCAGAAACAUGAGGAUCACCCAUGUAGAGAAGGGCUAAGACCGACUCUUCGGAGUUGA | 5.68 nM | 6.51 nM | – | –
16 | UCCUCUUUGAAGAAGGCGUGGUUAUGCAAGCCGCGAGGAUAUUCACAUGAGGAUCACCCAUGUGGAUUUCAGUCCGCUCAAAAC | 11.9 nM | 61.8 nM | – | –
17 | AUGGAACAUGAGGAUCACCCAUGUGAGGAUAUGUGAGAAGGAUUUGAGAUGGAGAGGGACAGAAGGCACUAGGA | 54.4 nM | 37.9 nM | – | –
18 | GUGGAGGGUUGAGGAUAUUGAAUACAUAUGUUUAACAUGAGGAUCACCCAUGUGGGUUGCGGUAUCGAGAAGGUAAAUUGCUGG | – | – | 97.2 nM | 109 nM
19 | UUUUAACAUGAGGAUCACCCAUGUGAGGAUAUCGAAAUUUAUAUUUAUAUUAAUAAUUCGAGAAGGCACAUUUU | 172 nM | 165 nM | – | –
20 | CUUCCAGUUGCAGGAUAUCGAGAGGAGAGAUUACGAGAAGGGCAACAUGAGGAUCACCCAUGUAUGUGCUUGGGACAACCUAUC | 16.8 nM | 107 nM | – | –
21 | AGCUGGUGACAGCAUCCAUCAUAACAUGAGGAUCACCCAUGUAGAAGGCUGUACGGUUACCGUACAGAGGAUAUACAAUGAUGG | 7.4 nM | 7.32 nM | – | –
22 | UAUUAACAUGUAGGAUAUCUGCACGAUUAGUGCAGAGAAGGACAUGAGGAUCACCCAUGUAGAUCAUAAUAAUUUAAUUUAAUU | 133 nM | 422 nM | – | –
23 | AUGAAAGUAACGCAGGAUAUCCAGGAUACAACAUGAGGAUCACCCAUGUACAUACGAACGUAUAAGGAGAAGGGUGGAUGAUCUUC | – | – | 173 nM | 342 nM
24 | GGUACCAUCACAGGAUAUGCUUUCCAUUGGGAAGCAGAAGGGUGUAACAUGAGGAUCACCCAUGUGGUGCCAGGGCGUGAGCCU | – | – | 217 nM | 15.2 nM
25 | GUGUCUAACUAGAAGGCCGAUAGCAAAGCUAUCGGAGGAUAUGGGUUCCGGAAACGGACAUGAGGAUCACCCAUGUGGCACAAA | – | – | 103 nM | 13.8 nM
26 | AGGAAACAUGAGGAUCACCCAUGUAAAGAUGGGCGAGGAUAUCGAAAGAAAAGAAAGAAACGAGAAGGCGCAAAAG | – | – | 305 nM | 72.1 nM
27 | AUCAUACAUGAGGAUCACCCAUGUUCCGGCAGGUCAGGAUAUAAAUCGAAUGAGUUCUAGUUAGAAGGGACAUCUA | – | – | 49.3 nM | 39.2 nM
28 | GUGCACAUUCGAGGAUAUCGGAGAGGAAUCCUUCGAGAAGGCGAUUCAUGCUGUGUUAUUCUGGACAUGAGGAUCACCCAUGUG | – | – | 192 nM | 97.8 nM

Row | Sequence | apparent Kd [1] | apparent Kd [2] | apparent Kd [3] | apparent Kd [4]
29 | UGUCAAAAUGAAGGAUAUCUAAGCAUAAACCAUAGAGAAGGUCAAUAGUACAUGAGGAUCACCCAUGUUAGAAUAGAUGGGUUA | 99.9 nM | 155 nM | – | –
30 | UUGAAUUAAAAGGAUAUGGGAGUCGAUAGACACCCAGAAGGUUUAACAUGAGGAUCACCCAUGUGUCCUAUCAA | 23.1 nM | 31.4 nM | – | –
31 | AAAGUGUGAGGAUAUCCGGGACUGGGCCGGGAGGUUCGGAAGGAGAAGGCACAUGAGGAUCACCCAUGUAACGG | 59.3 nM | 44.3 nM | – | –
32 | UUGGACGUCGUAGGAUAUGUAGGAUAUUUCUACAUGAGGAUCACCCAUGUUGACAUGGAAGAAGGACAGAAGGACGAUGUCCAU | – | – | 123 nM | 5.64 nM
33 | CUGAUGUGAGGAUAUCGGGCUACAGGACUGCUGCUAGCAAACGAGAAGGCACAUGAGGAUCACCCAUGUGAGAG | 18.1 nM | 25.4 nM | – | –
34 | CCUCGACAUGAGGAUCACCCAUGUCAGGAUAUUGUGUAUCGGGUUUUUUACGGAAAGGCGAGAAGGGAUGUGUG | 18.4 nM | 16.9 nM | – | –
35 | AUGUUAGGGAGAGGAUAUUGACAUGAGGAUCACCCAUGUAUUUGGGAGUGUUUACUGAAUUCUUACGAGAAGGCUUACGAAAUU | 396 nM | 242 nM | – | –
36 | GGACAUGUCGUCUACAUGAGGAUCACCCAUGUCGAUAGACAUGAGGAUAUCGAUAAGAAUUGUAUCGAGAAGGUAUGUAGGUCC | – | – | 18.7 nM | 24.9 nM
37 | AUAUUACGAGGAUAUCGUUUUUUUCACAUGAGGAUCACCCAUGUUAUCCAUGUUUCGUUUCGAGAAGGCGUAAGUU | 50.6 nM | 36.1 nM | – | –
38 | GCAUCGCAUGUCAGGAUAUGCUGUACCUUGGUACAGCAGAAGGGACAUGAGGAUCACCCAUGUGCCUACGAUGC | 29.2 nM | 169 nM | – | –
39 | UGGCGUAUCGAAGGAUAUCUGGGCUUACUCGGAGGAUCGACAUGAGGAUCACCCAUGUAUGACCAAGAGAAGGUCGAGGACGUA | 141 nM | 253 nM | – | –
40 | AUAGGUUAAGGAGGAUAUAGAGGGAGAAGUAAACAUGAGGAUCACCCAUGUAUUUAAUUAGUUUACUAGAAGGCUUAUGAUUGU | – | – | 39.2 nM | 43.7 nM
41 | GGAUUACAUGAGGAUCACCCAUGUGAGGAUAUCGAUGUCCUAGGUCAAGUGCGGGACUCGAGAAGGCACUUGGA | 52.4 nM | 28.9 nM | – | –
42 | UCAUUUAAUACAGGAUAUGUUAGUAUACAGUUGAUUGGUUAUUACAUAAUAACAGAAGGGUAGAACAUGAGGAUCACCCAUGUA | – | – | 254 nM | 131 nM
43 | AAGAGCGAUUCUCCCUUCCUACAUGAGGAUCACCCAUGUACGAGAAGGCGCCGUGUAUACAACGGUGAGGAUAUCGUACGUUAC | 5.46 nM | 10.7 nM | – | –
44 | GUCAGCUCGUGAGGAUAUAGAACACUGCUUCGGCAGUGUAUUAAGAUCACAUGAGGAUCACCCAUGUAGAAGGCACGAGCUGAU | 5.12 nM | 9.33 nM | – | –
45 | AUAAUUAAGCGAGGAUAUAUAUAGAAUAAUUAUAUAGAAGGCGCAAAACAUGAGGAUCACCCAUGUCACCCAUGUUGUGUGUAA | – | – | 121 nM | 47.3 nM
46 | AGUCGGAUCUAUUAACAUGAGGAUCACCCAUGUAUUUGCAACUAGGAUAUCGAUUAUUAUUUCGUCGAGAAGGAGUAUACAUAA | 24.2 nM | 37.3 nM | – | –
47 | AGUCAUUUACAGAAGGGUAGUUGGGUUAUACAUGAGGAUCACCCAUGUUUUACAGGAUAUGUGUUUUGUUACUAUUAAAGUUCA | 65.7 nM | 120 nM | – | –
48 | UUCCUACAUGAGGAUCACCCAUGUCAGGAUAUCUCCUCACCGCGAAUGGGCAGUGAAUAGAGAAGGGACAGGAA | 11.9 nM | 15.9 nM | – | –
49 | CUGCUAGUUGAGAAGGGACAACUUGGUGAUCGGACAUGAGGAUCACCCAUGUCAGGAUAUCAGGGUAGACCCAGCAGGGUGAAA | 6.56 nM | 7.83 nM | – | –
50 | AGUGUCAUCCAGAAGGCCUCAUGACAUGAGGAUCACCCAUGUUAUCAUGGGAGGAUAUGGAUGAUACAGCUACGUUUCGUAGCA | – | – | 90.5 nM | 25.4 nM
51 | UCAAAGAGAUCGAACGGGAGGCGUAAGGAUAUGCACAUGAGGAUCACCCAUGUCUACGAAAGUAGGCAGAAGGUACGCGGGAUU | – | – | 253 nM | 30.6 nM
52 | CAGAAGUCAGGAUAUCCAUGGCGGCACUUGCGUGGUGGCGUGGAGAAGGGACAUGAGGAUCACCCAUGUAAAGC | 57.4 nM | 45.3 nM | – | –
53 | AAUUAGUGUGUGAGGAUAUUGGUGGAAUGACAUAUUAAGAAGGCACAUGAGGAUCACCCAUGUGGGAUGUCACG | 10.9 nM | 13.6 nM | – | –
54 | GCCGGUUAAGUCAGGAUAUACCUAUGGAUACAUAGGUAGAAGGGACAUGAGGAUCACCCAUGUUCCUCAUCGGC | 16.1 nM | 48.9 nM | – | –
55 | CUCUUGUAAGGAUAUGCUGCUCGUCACGAAAGUGAUGAGUAGCAGAAGGUACAUGAGGAUCACCCAUGUAAAUA | 111 nM | 34.9 nM | – | –
